# HMGR II inh: inhibitors of E. faecalis class II HMGR, primary screen, biochemical, Enterococcus faecalis; HMG-CoA reductase (Enterococcus faecalis, mvaE); purified E. faecalis HMGR, NADPH absorbance 340 nm kinetic; inhibition, % at 10 µM; 0.41% of 190,000 active;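 active means inhibition above a set limit, the median over all tested compounds plus 3 SD, cut at about 9.5% in these data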;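 further: enzyme runs in reverse so mevalonate oxidation gives rising NADPH absorbance; 0% = complete reaction with DMSO and 100% = background rate lacking mevalonate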
# TNF death inh: inhibitors of TNF-alpha triggered necroptosis, primary screen, cell-based, Jurkat FADD-/-, single concentration | Jurkat FADD-/- TNF necroptosis rescue, ATP luminescence, 24 h; 0 = TNF only, 100 = no-TNF cells | activation (protection from cell death), % at 10 µM | 0.068% of 220,000 active | AID 463075, 2010;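 active means activation, meaning protection from cell death, of at least 50% relative to plate controls; inactive means activation below 50%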;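 further: necroptosis triggered by 40 ng/mL TNF-alpha added together with compound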
# Rad51 HR inh: human RAD51 strand exchange inhibitors, primary screen, biochemical, fluorescence; DNA repair protein RAD51 homolog 1 (Homo sapiens), Q06609; hRad51 DNA strand exchange, fluorescence dequenching; inhibition, % at 10 µM; 0.085% of 200,000 active;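 active means inhibition above 40% at the single screening dose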;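 further: 0% = DMSO control wells and 100% = blanks with heterologous ssDNA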
#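 Material: human Rad51–ssDNA filaments; Probe or stimulus: labelled 47-mer dsDNA for strand exchange; Doses: single 10 µM dose; Incubation: 37 °C 15-min filament assembly, 30-min compound preincubation, 15-min exchange; Technique: FRET fluorescence dequenching, excitation 485 nm, emission 520 nm; Measure: Fluorescence-based percent inhibition, control- and blank-normalised; Benchmarks: plate control and blank wells.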
# L929 necroptosis: inhibitors of zVAD-triggered necroptosis, primary screen, L929 cells; 0.38% of 220,000 active; L929 zVAD necroptosis rescue, ATP luminescence, 24 h; with zVAD 60 µM; AID 1377, 2008; viability rescue, % at 10 µM;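 active means activation, scaled between plate controls, above about 75%, limit read from the data; inactive means activation under that limit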;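 further: 0% = zVAD with DMSO and 100% = DMSO alone without zVAD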
# PERK inhibitor: block of dimerizer-induced PERK translation repression, primary screen, PERK inhibitor project, CHO PERK-DD cells, SEAP luminescence, HTS; Eukaryotic translation initiation factor 2-alpha kinase 3 (Homo sapiens), Q9NZJ5; CHO PERK-DD fusion, SEAP luminescence translation reporter; inhibition, % at 5.6 µM; 0.17% of 220,000 active; AID 1416, 2008;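 active means inhibition above the mean inhibition of all tested compounds plus 3 SD, set separately per screening campaign, cut at about 2.9% in these data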;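 further: PERK kinase domain activated by AP20187 dimerizer at 100 nM; 0% = DMSO with dimerizer and 100% = rapamycin at 8.4 µM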
# * marks the source's active call; other numbers are inactive results; . = no result shown. The list is not random: actives were taken first. Their share in the collection is about 1%.
SMILES,HMGR II inh,TNF death inh,Rad51 HR inh,L929 necroptosis,PERK inhibitor
O=C1/C(=C/c2cccs2)Sc2ccccc21,11*,3,-16,1,0
Cc1ccc(N2C(=O)c3ccccc3C2C(=O)c2ccc(C)c(C)c2O)cc1 (centres undefined),.,1,-9,1,0
CCN(CC)CCCOc1nc(C)nc2c1oc1ccccc12,-5,0,-33,-1,0
CNCc1nc2ccccc2[nH]1,13*,0,1,2,0
Cn1cc(CNCc2cn(C)nc2-c2ccc(C3CCCCC3)cc2)cn1,-5,3,-15,26,0
CCC1(C)Nc2ccccc2C(=O)N1O (centres undefined),-2,1,41*,1,1
CCOC(=O)C1CCCN(S(=O)(=O)c2ccc(C)cc2)C1 (centres undefined),1,-2,4,0,1
Cc1cc(C)c(S(C)(=O)=O)c(Oc2ccc(F)cc2)n1,10*,-1,.,0,1
COC(=O)c1c(N2C(=O)[C@H]3[C@@H](C2=O)[C@]2(C(=O)Nc4c2ccc(C)c4C)N2CCC[C@@H]32)sc(C)c1C,-3,-2,41*,0,1
Fc1cccc(Nc2nc(Cl)nc(Cl)n2)c1,1,1,14,2,0
COC(=O)/C(=C\Nc1cccc(Cl)c1C)c1ncc(C(F)(F)F)cc1Cl,-10,1,79*,-1,2
COc1cc2c(=O)n(CCC(=O)NCC3CCCO3)c(=O)n(CC(=O)c3ccc(Cl)cc3)c2cc1OC (centres undefined),3,0,3,1,1
CC(C)n1nnnc1-c1cc(Cl)cc(Cl)c1,-1,1,2,0,3.5*
Cc1ccc(/C(C#N)=C\c2cn(C)c3ccccc23)cc1,0,-2,62*,0,1
CC1(C)CC(=O)C=C(NNC(=O)c2ccccc2O)C1,-3,-8,96*,0,0
Cc1cc(C)cc(-n2c(C)nc3cc(C(=O)O)ccc32)c1,-7,0,.,-1,2
C=CCN(CC=C)CCOc1cc(C)ccc1[N+](=O)[O-],-7,-1,42*,1,0
COc1ccc(NC(=O)c2ccc3c(c2)n(C)c(=O)n3C)cc1,21*,-2,-7,.,-1
CC(=O)OC(C(=O)NC1CCCCC1)c1ccc(Cl)c(Cl)c1 (centres undefined),-11,70*,-2,3,-1
CCc1c(C(=O)OCc2ccccc2)[nH]c(C)c1C,.,0,3,68,-1
Cc1ccc(N2CN=c3s/c(=C\c4ccccn4)c(=O)n3C2)cc1,-3,1,-8,0,3.1*
Nc1[nH]nc2nc3ccccc3cc12,10*,3,-1,20,2
Cc1cc(C)cc(NC(=O)c2ccc(CSc3nnnn3C)cc2)c1,-3,9,1,1,-2
COC(=O)CCC(=O)OC1(C)C(=O)C2=CN(CC3CC3)C(c3ccc(OC)cc3)=CC2=C(Br)C1=O (centres undefined),.,-2,1,-1,.
COc1cc(C2C3=C(CCCC3=O)Nc3ccc4ncccc4c32)ccc1O (centres undefined),-3,-3,-8,0,1
SMILES,HMGR II inh,TNF death inh,Rad51 HR inh,L929 necroptosis,PERK inhibitor
O=C(Nc1ccncc1)c1ccc(C(=O)Nc2ccncc2)cc1,18*,2,-4,2,1
Cc1cc(N)ccc1N1CCCC1,-4,-6,60*,1,2
COC/C=C/C1=CC2=CC(=O)C(C)(O)C(=O)C2=CO1 (centres undefined),.,.,-2,.,.
CCOC(=O)Cc1csc(NC(=O)COc2cccc(C)c2)n1,18*,0,-6,2,1
CCc1ccc([C@@H]2C[C@H]3CN(Cc4ccccc4OC)C(=O)[C@]34CCCN24)cc1,-2,-1,-59,1,1
OC[C@H]1O[C@@H](n2cnc3c(NC4CCCC4)ncnc32)[C@H](O)[C@@H]1O,-11,-6,-6,9,1
Cc1ccc(SCc2cc(=O)n3ccsc3n2)c(C)c1,-2,-3,4,0,1

# Screening data as filed in PubChem.
